# Assays:
# [1] = test system: Vero; experiment: Cytotoxicity against African green monkey Vero cells after 72 hrs by MTS-PMS assay; assay type: cell-based; conditions: Chlorocebus sabaeus
# [2] = target: Cytochrome P450 3A4 (Homo sapiens, UniProt P08684); experiment: Inhibition of CYP3A4 (unknown origin); assay type: ADME
# [3] = Protein binding in human plasma; assay type: ADME, cell-free; conditions: read-out: PPB
# [4] = Ratio of AUC in mouse to MIC90 of replicating Mycobacterium tuberculosis H37Rv after 4 days by Alamar blue assay
# Procedure, shortened: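 Mouse plasma exposure (AUC_inf, µg*h/mL) divided by the MIC90 against replicating H37Rv from the aerobic MABA assay.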
# [5] = test system: Mycobacterium tuberculosis; experiment: Antitubercular activity against replicating Mycobacterium tuberculosis H37Rv after 4 days by Alamar blue assay; assay type: functional; conditions: 96 h
# Procedure, shortened: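 MIC90 against M. tuberculosis H37Rv under aerobic, replicating conditions (MABA). Tested at the Institute for Tuberculosis Research, University of Illinois at Chicago.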
# [6] = test system: Mycobacterium tuberculosis; experiment: Antitubercular activity against non-replicating Mycobacterium tuberculosis H37Rv after 10 days by LORA; assay type: functional; conditions: 240 h
# Procedure, shortened: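 MIC90 against M. tuberculosis H37Rv under non-replicating conditions (LORA). Tested at the Institute for Tuberculosis Research, University of Illinois at Chicago.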
# Cytochrome P450 3A4, sequence (P08684 whole entry): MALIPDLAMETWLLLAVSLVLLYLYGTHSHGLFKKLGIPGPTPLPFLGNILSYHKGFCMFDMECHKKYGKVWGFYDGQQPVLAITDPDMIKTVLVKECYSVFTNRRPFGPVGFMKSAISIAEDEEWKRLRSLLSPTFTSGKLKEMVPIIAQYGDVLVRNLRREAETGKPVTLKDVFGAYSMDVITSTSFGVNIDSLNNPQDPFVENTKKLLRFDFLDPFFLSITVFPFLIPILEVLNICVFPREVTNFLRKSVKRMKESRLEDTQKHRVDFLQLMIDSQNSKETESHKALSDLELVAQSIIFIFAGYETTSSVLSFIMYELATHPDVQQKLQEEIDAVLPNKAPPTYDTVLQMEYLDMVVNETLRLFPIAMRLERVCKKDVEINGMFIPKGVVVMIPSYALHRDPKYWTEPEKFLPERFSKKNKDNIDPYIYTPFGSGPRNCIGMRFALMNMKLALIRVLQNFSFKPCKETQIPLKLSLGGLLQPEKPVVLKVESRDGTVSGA
SMILES,IC50 [1] [µg/mL],IC50 [2] [µM],fraction unbound [3],Ratio [4],MIC90 [5] [µg/mL],MIC90 [6] [µg/mL]
COc1cccc(C(c2cc3cc(C#N)ccc3nc2OC)C(O)(CCN(C)C)c2cc(C)nc(C)c2)c1F (racemic),> 10,> 10,< 0.001,–,–,–
COc1cnc(OC)c(C(O)(CCN(C)C)C(c2cc3cc(Br)ccc3nc2OC)c2cccc(OC)c2F)c1 (racemic),> 10,–,< 0.001,–,–,–
CCOc1cc(C(O)(CCN(C)C)C(c2cc3cc(Br)ccc3nc2OC)c2ccnc(OC)c2OC)cc(OC(C)C)n1 (racemic),> 10,–,< 0.001,–,–,–
COc1cc(C(O)(CCN(C)C)C(c2cc3cc(Br)ccc3nc2OC)c2ccnc(OC)c2OC)cnc1OC (racemic),> 10,–,< 0.001,71.3,–,–
COc1nc2ccc(Br)cc2cc1C(c1cccc2c1OCO2)C(O)(CCN(C)C)c1cccnc1OC (racemic),> 10,> 10,< 0.001,5.73,–,–
COc1cccc(C(c2cc3cc(Br)ccc3nc2OC)C(O)(CCN(C)C)c2cc(C)cnc2C)c1OC (racemic),> 10,–,< 0.001,19.9,–,–
COc1cc(C(O)(CCN(C)C)C(c2cc3cc(Br)ccc3nc2OC)c2ccnc(OC)c2OC)c(OC)nc1OC (racemic),> 10,–,< 0.001,–,–,–
COc1nc2ccc(Br)cc2cc1[C@@H](c1ccccc1)[C@@](O)(CCN(C)C)c1cccc2ccccc12 [BEDAQUILINE],> 10,–,< 0.001,–,–,–
COc1nc2ccc(Br)cc2cc1C(c1cccc(C)c1)C(O)(CCN(C)C)c1cccnc1C (racemic),> 10,> 10,< 0.001,–,–,–
CCc1cc(C(O)(CCN(C)C)C(c2cc3cc(Br)ccc3nc2OC)c2cccc(OC)c2F)cc(CC)n1 (racemic),> 10,–,< 0.001,–,–,–
CCOc1cc(C(O)(CCN(C)C)C(c2cc(OC)nc(OC)c2)c2cc3cc(Br)ccc3nc2OC)cc(OC(C)C)n1 (racemic),> 10,–,< 0.001,1650,–,–
COc1nc2ccc(Br)cc2cc1C(c1cccc(C)c1)C(O)(CCN(C)C)c1cccnc1OC (racemic),> 10,> 10,< 0.001,19.3,–,–
COc1cccc(C(c2cc3cc(Br)ccc3nc2OC)C(O)(CCN(C)C)c2cccc(C)n2)c1F (racemic),> 10,–,< 0.001,–,–,–
COc1cccc(C(c2cc3cc(Br)ccc3nc2OC)C(O)(CCN(C)C)c2cc(C)nc(C)c2)c1OC (racemic),–,–,–,–,0.04,0.07
CCc1cc(C(O)(CCN(C)C)C(c2cc3cc(C#N)ccc3nc2OC)c2cccc(OC)c2F)cc(CC)n1 (racemic),> 10,–,< 0.001,–,–,–
COc1cccc(C(c2cc3cc(Br)ccc3nc2OC)C(O)(CCN(C)C)c2ccc(C)nc2)c1F (racemic),> 10,> 10,< 0.001,–,–,–
COc1nc2ccc(Br)cc2cc1C(c1cccc2c1OCO2)C(O)(CCN(C)C)c1cccnc1C (racemic),> 10,> 10,< 0.001,–,–,–
COc1cccc(C(c2cc3cc(C#N)ccc3nc2OC)C(O)(CCN(C)C)c2cc(C)nc(C)c2)c1OC (racemic),> 10,–,< 0.001,6.17,–,–
COc1nc2ccc(C#N)cc2cc1C(c1cccc(F)c1)C(O)(CCN(C)C)c1cncc(C)c1 (racemic),> 10,–,< 0.001,–,–,–
COc1cc(C(O)(CCN(C)C)C(c2cc3cc(Br)ccc3nc2OC)c2cccc(OC)c2F)c(OC)cn1 (racemic),> 10,–,< 0.001,–,–,–
COc1cccc(C(c2cc3cc(Br)ccc3nc2OC)C(O)(CCN(C)C)c2cnc(C)cc2C)c1OC (racemic),–,–,< 0.001,104,–,–
COc1cccc(C(O)(CCN(C)C)C(c2cc3cc(Br)ccc3nc2OC)c2cccc3c2OCO3)n1 (racemic),> 10,–,< 0.001,10.4,–,–
COc1nc2ccc(C#N)cc2cc1C(c1cccc(C)c1)C(O)(CCN(C)C)c1cccnc1OC (racemic),> 10,> 10,< 0.001,2.25,–,–
